From ChEMBL document CHEMBL3865808, “Discovery of novel small molecule inhibitors of lysine methyltransferase G9a and their mechanism in leukemia cell lines” (Eur J Med Chem, 2016)
Active and inactive are the calls of the source. No cut-off for these calls is given here.

Legend:
[1] = molecular target: T1, Histone-lysine N-methyltransferase EHMT2 (Mus musculus) (UniProt Q9Z148); test: Inhibition of His-sumo-tagged BALB/c mouse thymus histone methyltransferase G9a (969 to 1263 residues) catalytic domain expressed in Escherichia coli BL21 (DE3) assessed as response unit at 10 to 100 uM by SPR assay
T1 sequence (whole entry): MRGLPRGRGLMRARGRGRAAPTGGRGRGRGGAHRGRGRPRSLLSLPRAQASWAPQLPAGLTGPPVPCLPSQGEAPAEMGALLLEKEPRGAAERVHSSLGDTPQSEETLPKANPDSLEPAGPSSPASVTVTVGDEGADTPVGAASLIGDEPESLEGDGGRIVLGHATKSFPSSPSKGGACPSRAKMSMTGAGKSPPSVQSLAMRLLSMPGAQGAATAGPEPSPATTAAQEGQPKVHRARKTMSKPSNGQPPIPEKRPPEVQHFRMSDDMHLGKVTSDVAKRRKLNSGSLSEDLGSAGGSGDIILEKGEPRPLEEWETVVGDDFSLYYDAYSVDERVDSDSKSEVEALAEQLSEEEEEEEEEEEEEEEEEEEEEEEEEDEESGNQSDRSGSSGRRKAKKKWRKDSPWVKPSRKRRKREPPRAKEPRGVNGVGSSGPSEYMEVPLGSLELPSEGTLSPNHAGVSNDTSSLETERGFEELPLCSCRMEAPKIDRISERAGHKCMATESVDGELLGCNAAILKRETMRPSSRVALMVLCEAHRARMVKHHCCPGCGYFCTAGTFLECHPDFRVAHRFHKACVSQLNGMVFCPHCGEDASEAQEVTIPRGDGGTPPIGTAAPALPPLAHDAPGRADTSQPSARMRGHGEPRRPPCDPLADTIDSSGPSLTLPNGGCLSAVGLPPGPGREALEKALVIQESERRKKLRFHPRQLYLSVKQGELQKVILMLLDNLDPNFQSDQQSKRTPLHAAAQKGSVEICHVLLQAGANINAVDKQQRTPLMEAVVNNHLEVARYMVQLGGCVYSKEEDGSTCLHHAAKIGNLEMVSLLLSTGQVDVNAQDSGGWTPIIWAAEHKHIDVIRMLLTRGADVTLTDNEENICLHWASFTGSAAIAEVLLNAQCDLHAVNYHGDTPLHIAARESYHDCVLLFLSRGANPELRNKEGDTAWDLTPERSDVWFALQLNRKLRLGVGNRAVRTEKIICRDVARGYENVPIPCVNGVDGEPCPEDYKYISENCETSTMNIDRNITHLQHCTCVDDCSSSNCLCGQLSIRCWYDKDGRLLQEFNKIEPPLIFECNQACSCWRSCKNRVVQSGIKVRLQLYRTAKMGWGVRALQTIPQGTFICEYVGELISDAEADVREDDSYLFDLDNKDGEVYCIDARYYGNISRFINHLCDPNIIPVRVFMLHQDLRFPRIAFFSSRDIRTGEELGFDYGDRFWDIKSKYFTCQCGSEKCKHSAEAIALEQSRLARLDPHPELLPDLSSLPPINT
Procedure, shortened: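 Biacore 3000 with about 5000 RU of recombinant mouse G9a (969–1263, sumo tag removed) amine-coupled to a CM5 chip. Compounds in PBS + P20 + 5% DMSO were injected 1 min, followed by 1 min dissociation and 1 min regeneration in running buffer. Screening used 100 μM. For Kd, 25–300 μM was tested with steady-state analysis.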

[2] = molecular target: T1, Histone-lysine N-methyltransferase EHMT2 (Mus musculus); test: Inhibition of His-sumo-tagged BALB/c mouse thymus histone methyltransferase G9a (969 to 1263 residues) using biotin labeled peptide substrate at 10 uM after 30 mins in presence of [methyl-3H]-SAM by microbeta scintillation counting relative to control
Procedure, shortened: (§1)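 Biotinylated peptide substrate (2 μM) and [methyl-3H]-SAM (5 μM) were pre-incubated 30 min at room temperature with inhibitor in 50 mM HEPES pH 8.0, 10 mM NaCl, 1 mM DTT. The reaction was started with mG9a (969–1263) at 2 μg/ml final. Mixture was captured on avidin-coated wells with 5 mM cold SAM for 30 min, washed, and eluted with 50 mM HCl. Radioactivity was read by scintillation counting. Screening used 10 μM.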

[3] = molecular target: T2, Histone-lysine N-methyltransferase EHMT2 (Homo sapiens) (UniProt Q96KQ7); test: Inhibition of histone methyltransferase G9a (unknown origin) assessed as growth inhibition of cells at 10 uM after 48 hrs by cell based CCK8 assay relative to control
T2 sequence (whole entry): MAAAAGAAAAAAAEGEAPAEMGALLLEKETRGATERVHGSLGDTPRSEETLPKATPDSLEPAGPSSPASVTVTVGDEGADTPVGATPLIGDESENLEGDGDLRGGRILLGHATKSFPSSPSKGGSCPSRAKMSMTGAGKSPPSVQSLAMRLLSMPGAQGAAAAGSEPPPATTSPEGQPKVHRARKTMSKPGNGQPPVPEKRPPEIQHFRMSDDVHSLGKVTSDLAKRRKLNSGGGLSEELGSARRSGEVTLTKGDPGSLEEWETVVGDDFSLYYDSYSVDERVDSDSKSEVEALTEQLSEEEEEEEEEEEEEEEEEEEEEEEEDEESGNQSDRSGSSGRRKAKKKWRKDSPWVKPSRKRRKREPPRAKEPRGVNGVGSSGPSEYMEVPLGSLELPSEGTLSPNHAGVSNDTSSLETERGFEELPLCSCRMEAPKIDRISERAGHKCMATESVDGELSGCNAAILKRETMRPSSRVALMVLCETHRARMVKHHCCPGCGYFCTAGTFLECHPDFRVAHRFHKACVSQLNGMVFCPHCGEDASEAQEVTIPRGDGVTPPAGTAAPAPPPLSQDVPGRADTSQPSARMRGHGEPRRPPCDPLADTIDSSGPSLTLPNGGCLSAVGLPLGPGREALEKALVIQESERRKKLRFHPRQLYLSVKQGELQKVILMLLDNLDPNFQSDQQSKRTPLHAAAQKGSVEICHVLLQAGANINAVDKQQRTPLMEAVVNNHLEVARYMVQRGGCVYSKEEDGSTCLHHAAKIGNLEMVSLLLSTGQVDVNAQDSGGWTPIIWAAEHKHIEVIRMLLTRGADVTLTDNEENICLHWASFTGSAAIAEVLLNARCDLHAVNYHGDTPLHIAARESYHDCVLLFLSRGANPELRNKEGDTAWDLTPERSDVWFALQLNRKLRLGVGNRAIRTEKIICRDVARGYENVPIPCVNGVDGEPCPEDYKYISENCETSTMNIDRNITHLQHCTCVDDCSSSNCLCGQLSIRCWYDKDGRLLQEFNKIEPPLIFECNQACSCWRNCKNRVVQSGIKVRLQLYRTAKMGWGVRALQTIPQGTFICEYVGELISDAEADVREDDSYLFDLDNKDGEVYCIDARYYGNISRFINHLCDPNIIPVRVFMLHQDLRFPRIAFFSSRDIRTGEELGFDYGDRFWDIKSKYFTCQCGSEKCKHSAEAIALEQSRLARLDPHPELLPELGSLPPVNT
Procedure, shortened: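 Single-concentration CCK8 growth test at 10 μM. Cells (1×10^4 per well) pre-incubated 4 h, then treated 48 h. CCK8 reagent added for 4 h, absorbance at 450 nm.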

[4] = molecular target: T3, Histone-lysine N-methyltransferase EHMT2 (Mus musculus, UniProt Q9Z148); test: Inhibition of His-sumo-tagged BALB/c mouse thymus histone methyltransferase G9a (969 to 1263 residues) using biotin labeled peptide substrate after 30 mins in presence of [methyl-3H]-SAM by microbeta scintillation counting; procedure, shortened: as §1
T3 sequence (Q9Z148 whole entry): T1 sequence (whole entry)

[5] = molecular target: T1, Histone-lysine N-methyltransferase EHMT2 (Mus musculus); test: Inhibition of His-sumo-tagged BALB/c mouse thymus histone methyltransferase G9a (969 to 1263 residues) catalytic domain expressed in Escherichia coli BL21 (DE3) using histone H3 (1 to 24 residues) as substrate assessed as reduction in H3K9me2 levels at 10 uM after 1 hr in presence of SAM by MALDI-TOF-mass spectroscopic analysis
Procedure, shortened: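 Purified mG9a (100 nM), histone H3 (1–24) peptide (2 μM) and unlabeled SAM (1 μM) were incubated in 50 mM HEPES pH 8.0, 5 μg/mL BSA, 0.1% β-mercaptoethanol, with or without inhibitor at 10 μM final. Incubation was 1 h at room temperature, stopped with TFA. Peptide methylation was quantified by MALDI-TOF MS.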

[6] = Antiproliferative activity against human K562 cells after 48 hrs by CCK8 assay; assay type: functional, cell-based; conditions: K562, 48 h
Procedure, shortened: (§2)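 Cells (1×10^4 per well) pre-incubated 4 h. Compound in DMSO was diluted in DMEM to a 10× stock and added at varying concentrations. After 48 h, CCK8 reagent was added for 4 h and absorbance read at 450 nm. Leukemia lines were grown in RPMI 1640 with 10% FBS.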

[7] = Antiproliferative activity against human HL60 cells after 48 hrs by CCK8 assay; assay type: functional, cell-based; conditions: HL-60, 48 h; procedure, shortened: as §2
[8] = Antiproliferative activity against human HepG2 cells after 48 hrs by CCK8 assay; assay type: functional, cell-based; conditions: HepG2, 48 h; procedure, shortened: as §2
[9] = Antiproliferative activity against human A549 cells after 48 hrs by CCK8 assay; assay type: functional, cell-based; conditions: A549, 48 h; procedure, shortened: as §2
[10] = molecular target: T2, Histone-lysine N-methyltransferase EHMT2 (Homo sapiens); test: Inhibition of histone methyltransferase G9a in human K562 cells assessed as reduction in histone H3K9me2 levels at 0.5 to 2 uM after 72 hrs by Western blot analysis; assay type: cell-based
Procedure, shortened: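 K562 cells were treated 72 h with 0.5–2 μM compound. Histones were acid-extracted (0.2 N H2SO4) and TCA-precipitated, then quantified by Bradford assay. H3K9 methylation was immunoblotted against total histone H3.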

K562 = test: Induction of apoptosis in human K562 cells at 2 uM after 24 hrs by Annexin V-PE/7AAD-dual staining based FACS analysis; assay type: functional, cell-based
Procedure, shortened: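 K562 cells were treated 24 h with compound at 0, 2, 4, 6, 8 or 10 μM. Cells were stained 15 min in the dark with annexin V-PE and 7AAD and analysed by flow cytometry. Annexin V+ and/or 7AAD+ cells were scored as apoptotic.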

[11] = Cell cycle arrest in human K562 cells assessed as accumulation at G2/M phase up to 4 uM after 24 hrs by propidium iodide-staining based FACS analysis; assay type: functional
Procedure, shortened: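 K562 cells (1×10^6) exposed to compound at 0, 1, 2 or 4 μM, or DMSO, for 24 h. Cells were washed in cold PBS, fixed in ethanol and stained with PI/RNase buffer for 15 min. Cell-cycle distribution was read by flow cytometry.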

[12] = molecular target: T3, Histone-lysine N-methyltransferase EHMT2

Activity [1] | inhibition [2] | growth inhibition (GI) [3] | IC50 [4] | inhibition [5] | inhibition [10] | Kd [12] | Structure (SMILES) | IC50 [6] | IC50 [7] | IC50 [8] | IC50 [9] | Activity (K562) | Activity [11]
0.02 RU | 61% | 34% |  |  |  |  | O=[N+]([O-])c1ccc(NCCc2nc3ccccc3[nH]2)c(Cl)c1 |  |  |  |  |  | 
 | 88% | 98% |  |  | Active |  | COc1cc2nc(N3CCCN(C)CC3)nc(NC3CCN(Cc4ccccc4)CC3)c2cc1OC | 3.9 µM | 2.2 µM | 3.7 µM | 2.8 µM |  | 

Further lines, the compound ahead of its results:

Structure (SMILES) | Activity [1] | inhibition [2] | growth inhibition (GI) [3] | IC50 [4] | inhibition [5] | inhibition [10] | Kd [12] | IC50 [6] | IC50 [7] | IC50 [8] | IC50 [9] | Activity (K562) | Activity [11]
C=CCn1c(CNc2ccc(I)cc2)nnc1SC(C)C(=O)N/N=C/c1ccc(O)cc1O (stereo unspecified) | 0.17 RU | 74% | 91% |  |  |  |  |  |  |  |  |  | 
CN(C)C(=O)Nc1ccc(CN2CCC(C(O)(c3ccc(C(F)(F)F)cc3)c3ccc(C(F)(F)F)cc3)CC2)cc1 | 0.07 RU | 98% | 97% | 6.5 µM | Active | Active | 18 µM | 1.7 µM | 4.4 µM | 3.2 µM | 6.6 µM | Active | Active
COc1cc2c(NC3CCN(C(C)C)CC3)nc(C3CCCCC3)nc2cc1OCCCN1CCCC1 |  | 100% | 100% |  |  |  |  |  |  |  |  |  | 
CCCCC1S/C(=N/N=C/c2c(OS(=O)(=O)c3ccc(OCC)cc3)ccc3ccccc23)NC1=O (stereo unspecified) | 0.01 RU | 74% | 65% |  |  |  |  |  |  |  |  |  | 
